Measurements pooled from the literature.
Compare with care: the assays were run in different laboratories. pIC50: −log10 of the molar value.
Read-out: cell growth or viability

| Compound | cell line | assay | conditions | pIC50 |
| --- | --- | --- | --- | --- |
| Cc1cccc(-n2ncc(Br)c(Br)c2=O)c1 | NCI-H2122 | resazurin | 96 h | 5.90 |
| CC(C)c1cc(C(=O)N2Cc3ccccc3C2)c(O)c2c1CCCC2=O | UMUC3 | ATP luminescence | 72 h | < 4.00 |
| C[C@]12CC[C@H](O)CC1=CC[C@@H]1[C@@H]2CC[C@]2(C)C(n3cnc4ccccc43)=CC[C@@H]12 | LAPC4 | MTT | 7 days | 5.40 |
| CC(C)c1cc(C(=O)N2Cc3ccccc3C2)c(O)c2c1C(=O)C=C2 | UMUC3 | ATP luminescence | 72 h | 5.93 |
| Cc1ncn2c(=O)n(C)nnc12 | U-118-MG | resazurin | 7 days | 5.15 |
| CCCCCC/N=C1\c2cc(C(N)=O)nc3c(N)c(Cl)c(N)c(c23)N1C | HCC44 |  |  | 5.96 |
| CN(C)C/C=C/C(=O)Nc1cc2c(Nc3ccc(F)c(Cl)c3)ncnc2cc1O[C@H]1CCOC1 | Caco-2 | MTT | 72 h | 5.51 |
| CC(C)c1cc(C(=O)N2Cc3ccccc3C2)c(O)c2c1CCC2 | UMUC3 | ATP luminescence | 72 h | 4.24 |
| Cc1nc(Nc2ncc(C(=O)Nc3c(C)cccc3Cl)s2)cc(N2CCN(CCO)CC2)n1 | F180 | MTT | 48 h | 4.49 |
| CC(=O)OC[C@H]1O[C@@H]([S-])[C@H](OC(C)=O)[C@@H](OC(C)=O)[C@@H]1OC(C)=O.CCP(CC)CC.[Au+] | IMR-90 | resazurin |  | 5.17 |
| Cc1[nH]c(/C=C2\C(=O)Nc3ccc(S(=O)(=O)N(C)c4cccc(Cl)c4)cc32)c(C)c1C(=O)N1CCN(C)CC1 | RD |  | 72 h | 5.68 |
| COc1ccc(CCNC(=O)C(=O)Nc2ccc(Cl)cc2)cc1 | NCI-H2122 |  |  | > 7.00 |
| CC(C)c1cc(C(=O)N2Cc3ccccc3C2)c(O)c2c1C(=O)C(F)(F)C2 | UMUC3 | ATP luminescence | 72 h | < 4.00 |
| COc1cccc(C(=O)O[C@@H]2CN3Cc4c(cc5c(c4OC)OCO5)[C@@]24C=C[C@H](OC)C[C@@H]34)c1 | A2780 | WST-1 |  | < 5.00 |
| O=C(Nc1ccc(Cl)cc1)c1ccc([N+](=O)[O-])o1 | NCI-H1650 | resazurin | 96 h | 6.42 |
| O=C(/C=C/c1ccc(O)c(O)c1)O[C@@H]1C[C@](O)(C(=O)O)C[C@@H](O)[C@H]1O | RD | WST-1 | 48 h | 4.52 |
| COc1cc(N2CCC(N3CCN(C)CC3)CC2)ccc1Nc1ncc(Cl)c(Nc2ccccc2S(=O)(=O)C(C)C)n1 | RD |  | 72 h | 6.60 |
| CNC(=O)c1ccc(N2C(=S)N(c3cnc(C#N)c(C(F)(F)F)c3)C(=O)C23CCC3)cc1F | LAPC4 | ATP luminescence | 6 days | 5.96 |
| CC(C)Cc1ccc(-c2nn(-c3ccc(S(C)(=O)=O)cc3)cc2/C=N\N=C2/NC(=O)CS2)cc1 | F180 | MTT | 48 h | 4.35 |
| O=C(Nc1ccc(CN2CCOCC2)c(C(F)(F)F)c1)c1ccc(C#Cc2cccc3cnccc23)cn1 | IMR-90 | MTT |  | < 3.74 |
| COc1cc(/C=C/C(=O)/C=C/c2c(C)nn(-c3cccc([N+](=O)[O-])c3)c2Cl)cc(OC)c1OC | LLC-PK1 | MTT | 72 h | 5.23 |
| COc1cc2nccc(Oc3ccc(NC(=O)C4(C(=O)Nc5ccc(F)cc5)CC4)cc3)c2cc1OC | RD |  | 72 h | 5.92 |
| CC(C)Cc1ccc(-c2nn(-c3ccc(S(C)(=O)=O)cc3)cc2/C=N/N=c2\[nH]c(-c3ccc(Br)cc3)cs2)cc1 | F180 | MTT | 48 h | 4.13 |
| COc1cc(/C=C/C(=O)/C=C/c2cn(-c3ccccc3)nc2-c2ccccc2)cc(OC)c1O | LLC-PK1 | MTT | 72 h | 4.99 |

| Compound | cell line | assay | conditions | pIC50 |
| --- | --- | --- | --- | --- |
| CC(C)C[C@H](NC(=O)[C@H](Cc1ccccc1)NC(=O)c1cnccn1)B(O)O | U-118-MG | ATP luminescence |  | 8.12 |
| CS(=O)(=O)c1ccc(-n2cc(/C=N/N=c3\[nH]c(-c4ccc([N+](=O)[O-])cc4)cs3)c(-c3ccc(Br)cc3)n2)cc1 | F180 | MTT | 48 h | 4.14 |
| O=c1c(O)c(-c2ccc(O)cc2)oc2cc(O)cc(O)c12 | RD | WST-1 | 48 h | 4.27 |
| Cn1nnc2c(Cl)ncn2c1=O | U-118-MG | resazurin | 7 days | 4.22 |
| CNC(=O)c1cccc2cc(Oc3ccnc4cc(OCC5(N)CC5)c(OC)cc34)ccc12 | Swiss-3T3 | SRB |  | 7.19 |
| CC(C)c1cc(C(=O)N2Cc3ccccc3C2)c(O)c2c1C(=O)C(C(F)(F)F)C2 (centres unmarked) | UMUC3 | ATP luminescence | 72 h | 4.22 |
| CC(C)Cc1ccc(-c2nn(-c3ccc(S(C)(=O)=O)cc3)cc2/C=N/N=c2\[nH]c(-c3ccc([N+](=O)[O-])cc3)cs2)cc1 | F180 | MTT | 48 h | 4.63 |
| CC(C)/N=C1\c2cc(C(N)=O)nc3c(N)c(Cl)c(N)c(c23)N1C | HCC44 |  |  | 6.30 |
| COc1cccc2c1C(=O)c1c(O)c3c(c(O)c1C2=O)C[C@@](O)(C(=O)CO)C[C@@H]3O[C@H]1C[C@H](N)[C@H](O)[C@H](C)O1 | F180 | MTT | 48 h | 5.03 |
| Nc1ncnc2c1ncn2[C@@H]1O[C@H](CO)[C@@H](O)[C@H]1O | RD | WST-1 | 48 h | 4.18 |
| COc1cc(Nc2nccc(-c3cnn4nc(OC)ccc34)n2)cc(C(F)(F)F)c1 | U-118-MG | ATP luminescence |  | 6.92 |
| O=c1cc(-c2ccc(O)c(O)c2)oc2cc(O)cc(O)c12 | RD | WST-1 | 48 h | 4.80 |
| CC(C)c1cc(C(=O)N2Cc3ccccc3C2)c(O)c2cn[nH]c12 | UMUC3 | ATP luminescence | 72 h | < 4.00 |
| COc1cc(/C=C/C(=O)CC(=O)/C=C/c2ccc(O)c(OC)c2)ccc1O | LLC-PK1 | MTT | 72 h | < 4.60 |
| COc1cc([C@@H]2c3cc4c(cc3[C@@H](O[C@@H]3O[C@@H]5CO[C@@H](C)O[C@H]5[C@H](O)[C@H]3O)[C@H]3COC(=O)[C@H]23)OCO4)cc(OC)c1O | Caco-2 | MTS | 72 h | 4.85 |
| COc1cc(/C=C/C(=O)/C=C/c2c(C)nn(-c3ccccc3)c2Cl)ccc1O | LLC-PK1 | MTT | 72 h | 5.02 |
| COc1cccc2c1C(=O)c1c(O)c3c(c(O)c1C2=O)C[C@@](O)(C(=O)CO)C[C@@H]3O[C@H]1C[C@H](N)[C@H](O)[C@H](C)O1 | Caco-2 | MTT | 48 h | 4.75 |
| COc1ccc(/C=C/C(=O)/C=C/c2c(C)nn(-c3ccccc3)c2Cl)cc1O | LLC-PK1 | MTT | 72 h | 4.79 |
| CC(C)c1cc(C(=O)N2Cc3ccccc3C2)c(O)c2c1C(=O)C(C)(C)C2 | UMUC3 | ATP luminescence | 72 h | 4.28 |
| Cn1nnc2c(C(=O)N3CCCC3)ncn2c1=O | U-118-MG | resazurin | 7 days | 3.87 |
| CC(C)c1cc(C(=O)N2Cc3ccccc3C2)c(O)c2cc[nH]c12 | UMUC3 | ATP luminescence | 72 h | < 4.00 |
| Cn1nnc2c(C(N)=O)ncn2c1=O | U-118-MG | resazurin | 7 days | 3.49 |
| COc1ccc(/C=C/C(=O)/C=C/c2c(C)nn(-c3cccc([N+](=O)[O-])c3)c2Cl)cc1OC | LLC-PK1 | MTT | 72 h | 4.68 |
